In ChEMBL document CHEMBL1149790, “Synthesis of some novel thiourea derivatives obtained from 5-[(4-aminophenoxy)methyl]-4-alkyl/aryl-2,4-dihydro-3H-1,2,4-triazole-3-thiones and evaluation as antiviral/anti-HIV and anti-tuberculosis agents” (Eur J Med Chem, 2008):
≈ marks a conversion by molar mass, not a printed value.

What was measured:
Vero = assay: Cytotoxicity against african green monkey Vero cells; type: cell-based; conditions: chlorocebus sabaeus
Method in brief: (§1)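 Uninfected cell cultures exposed to test compounds alongside antiviral assays; minimum cytotoxic concentration (MCC) = concentration causing a microscopically detectable alteration of cell morphology.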

[1] = system: Respiratory syncytial virus; assay: Antiviral activity against respiratory syncytial virus in human HeLa cells assessed as inhibition of virus-induced cytopathogenicity; type: functional
Method in brief: (§2)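 Confluent cell monolayers (E6SM, HEL, HeLa or Vero, per line) inoculated with 100 CCID50 virus; 1 h adsorption, residual virus removed, then incubated with compound at 400, 200, 100 … µg/ml. Cytopathicity scored once complete in untreated virus controls; MIC = concentration inhibiting virus-induced cytopathicity.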

[2] = Cytotoxicity against human HEL cells assessed as alteration of cell morphology; type: cell-based; method in brief: as §1
Sindbis virus = assay: Antiviral activity against Sindbis virus in african green monkey Vero cells assessed as reduction of virus-induced cytopathogenicity; type: functional; method in brief: as §2
[3] = Cytotoxicity against human HEL cells assessed as reduction of cell growth; type: cell-based
Method in brief: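 HEL cells; CC50 = compound concentration reducing cell growth by 50%.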

Human alphaherpesvirus 2 [4] = assay: Antiviral activity against HSV2 G in human HEL cells assessed as reduction of virus-induced cytopathogenicity; type: functional; conditions: Human alphaherpesvirus 2, G; method in brief: as §2
[5] = Cytotoxicity against human MT4 cells by MTT assay; type: cell-based
Method in brief: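 Mock-infected MT-4 cells (6 × 10⁵ cells/ml) with serial five-fold compound dilutions in triplicate; MTT reduction read at 540 and 690 nm after 5 days, median OD of three wells; CC50 = concentration reducing OD540 of mock-infected control by 50%.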

Human alphaherpesvirus 1 [6] = assay: Antiviral activity against thymidine kinase deficient and acyclovir resistant HSV1 KOS in human E6SM cells assessed as reduction of virus-induced cytopathogenicity; type: functional; conditions: Human alphaherpesvirus 1, KOS; method in brief: as §2
[7] = system: Vesicular stomatitis virus; assay: Antiviral activity against in Vesicular stomatitis virus in human HEL cells assessed as reduction of virus-induced cytopathogenicity; type: functional; method in brief: as §2
[8] = system: Vesicular stomatitis virus; assay: Antiviral activity against vesicular stomatitis virus in human HeLa cells assessed as inhibition of virus-induced cytopathogenicity; type: functional; method in brief: as §2
Human alphaherpesvirus 1 [9] = assay: Antiviral activity against thymidine kinase deficient and acyclovir resistant HSV1 KOS in human HEL cells assessed as reduction of virus-induced cytopathogenicity; type: functional; conditions: Human alphaherpesvirus 1, KOS; method in brief: as §2
Punta Toro virus = assay: Antiviral activity against Punta Toro virus in african green monkey Vero cells assessed as reduction of virus-induced cytopathogenicity; type: functional; method in brief: as §2
Coxsackievirus B4 [10] = assay: Antiviral activity against Coxsackie virus B4 in african green monkey Vero cells assessed as reduction of virus-induced cytopathogenicity; type: functional; conditions: Enterovirus B; method in brief: as §2
Coxsackievirus B4 [11] = assay: Antiviral activity against Coxsackie virus B4 in human HeLa cells assessed as inhibition of virus-induced cytopathogenicity; type: functional; conditions: Enterovirus B; method in brief: as §2
Human alphaherpesvirus 2 [12] = assay: Antiviral activity against HSV2 G in human E6SM cells assessed as reduction of virus-induced cytopathogenicity; type: functional; conditions: Human alphaherpesvirus 2, G; method in brief: as §2
Human alphaherpesvirus 3 [13] = assay: Antiviral activity against TK- VZV 07/1 infected HEL cells assessed as reduction in virus plaque formation; type: functional, organism-based; conditions: Human alphaherpesvirus 3, 07/1, HEL
Human alphaherpesvirus 1 [14] = assay: Antiviral activity against HSV1 KOS in human E6SM cells assessed as reduction of virus-induced cytopathogenicity; type: functional; conditions: Human alphaherpesvirus 1, KOS; method in brief: as §2
Human respirovirus 3 = assay: Antiviral activity against Parainfluenza 3 virus in african green monkey Vero cells assessed as reduction of virus-induced cytopathogenicity; type: functional; method in brief: as §2
Human betaherpesvirus 5 [15] = assay: Antiviral activity against human cytomegalovirus Davis infected HEL cells assessed as reduction in virus plaque formation; type: functional, organism-based; conditions: Human betaherpesvirus 5, Davis
[16] = system: Mammalian orthoreovirus 1; assay: Antiviral activity against Reo virus 1 in african green monkey Vero cells assessed as reduction of virus-induced cytopathogenicity; type: functional; method in brief: as §2
[17] = system: Vesicular stomatitis virus; assay: Antiviral activity against in Vesicular stomatitis virus in human E6SM cells assessed as reduction of virus-induced cytopathogenicity; type: functional; method in brief: as §2
[18] = system: Human immunodeficiency virus 2; assay: Antiviral activity against HIV2 ROD in human MT4 cells assessed as protection against virus-induced cytopathogenicity by MTT assay; type: functional, organism-based; parameters: Activity: concentration or dose not given beside the values; conditions: for IC50: Human immunodeficiency virus 2, ROD, MT4
Method in brief: (§3)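 MT-4 cells at 6 × 10⁵ cells/ml infected with HIV-1 IIIB or HIV-2 ROD at 100–300 CCID50; compounds in serial five-fold dilutions, triplicate mock- and virus-infected wells. MTT viability read at 540 and 690 nm after 5 days, median OD of three wells; EC50 = 50% protection from viral cytopathic effect.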

Human betaherpesvirus 5 [19] = assay: Antiviral activity against human cytomegalovirus AD169 infected HEL cells assessed as reduction in virus plaque formation; type: functional, organism-based; conditions: Human betaherpesvirus 5, AD169, HEL
Human alphaherpesvirus 3 [20] = assay: Antiviral activity against TK+ VZV OKA infected HEL cells assessed as reduction in virus plaque formation; type: functional, organism-based; conditions: Human alphaherpesvirus 3, OKA
Human alphaherpesvirus 1 [21] = assay: Antiviral activity against HSV1 KOS in human HEL cells assessed as reduction of virus-induced cytopathogenicity; type: functional; conditions: Human alphaherpesvirus 1, KOS; method in brief: as §2
[22] = system: Human immunodeficiency virus 1; assay: Antiviral activity against HIV1 3B in human MT4 cells assessed as protection against virus-induced cytopathogenicity by MTT assay; type: functional, organism-based; parameters: Activity: concentration or dose not given beside the values; conditions: for IC50: Human immunodeficiency virus 1, 3B, MT4; method in brief: as §3
[23] = Cytotoxicity against human HeLa cells; type: cell-based; method in brief: as §1
[24] = Cytotoxicity against human E6SM cells; type: cell-based; conditions: E6SM cells; method in brief: as §1

Row | Structure (SMILES) | Activity (Vero) | MIC [1] | MCC [2] | MIC (Sindbis virus) | CC50 [3] | MIC (Human alphaherpesvirus 2 [4]) | CC50 [5] | MIC (Human alphaherpesvirus 1 [6]) | MIC [7] | MIC [8] | MIC (Human alphaherpesvirus 1 [9]) | MIC (Punta Toro virus) | MIC (Coxsackievirus B4 [10]) | MIC (Coxsackievirus B4 [11]) | MIC (Human alphaherpesvirus 2 [12]) | EC50 (Human alphaherpesvirus 3 [13]) | MIC (Human alphaherpesvirus 1 [14]) | MIC (Human respirovirus 3) | EC50 (Human betaherpesvirus 5 [15]) | EC50 (Human betaherpesvirus 5 [19]) | other results
1 | CCNC(=S)Nc1ccc(OCc2n[nH]c(=S)n2-c2ccccc2)cc1 | 400 µg/mL | > 80 µg/mL | > 400 µg/mL | > 80 µg/mL | > 50 µg/mL | > 400 µg/mL | 22 µg/mL (≈ 57.1 µM) | > 400 µg/mL | > 400 µg/mL | > 80 µg/mL | > 400 µg/mL | > 80 µg/mL | 80 µg/mL (≈ 208 µM) | > 80 µg/mL | > 400 µg/mL | > 100 µg/mL | > 400 µg/mL | > 80 µg/mL | > 100 µg/mL | > 100 µg/mL | MIC [16]: > 80 µg/mL; MIC [17]: > 400 µg/mL; Activity [18]: 11%; IC50 [18]: > 19.4 µg/mL; EC50 (Human alphaherpesvirus 3 [20]): > 100 µg/mL; MIC (Human alphaherpesvirus 1 [21]): > 400 µg/mL; Activity [22]: 1%; IC50 [22]: > 15 µg/mL; MCC [23]: 400 µg/mL; MCC [24]: > 400 µg/mL
2 | C=CCn1c(COc2ccc(NC(=S)NC)cc2)n[nH]c1=S | 400 µg/mL | > 80 µg/mL | > 400 µg/mL | > 80 µg/mL | > 50 µg/mL | > 400 µg/mL | 108 µg/mL (≈ 323 µM) | > 400 µg/mL | > 400 µg/mL | > 80 µg/mL | > 400 µg/mL | > 80 µg/mL | > 80 µg/mL | > 80 µg/mL | > 400 µg/mL | > 100 µg/mL | > 400 µg/mL | > 80 µg/mL | > 100 µg/mL | > 100 µg/mL | MIC [16]: > 80 µg/mL; MIC [17]: > 400 µg/mL; Activity [18]: 3.5%; IC50 [18]: > 110 µg/mL; EC50 (Human alphaherpesvirus 3 [20]): > 100 µg/mL; MIC (Human alphaherpesvirus 1 [21]): > 400 µg/mL; Activity [22]: 1%; IC50 [22]: > 101 µg/mL; MCC [23]: 400 µg/mL; MCC [24]: > 400 µg/mL
3 | Cn1c(COc2ccc(N)cc2)n[nH]c1=S | 16 µg/mL | > 400 µg/mL | > 400 µg/mL | > 3.2 µg/mL | > 50 µg/mL | 80 µg/mL (≈ 339 µM) | ≥ 119 µg/mL | 80 µg/mL (≈ 339 µM) | > 400 µg/mL | > 400 µg/mL | 80 µg/mL (≈ 339 µM) | > 3.2 µg/mL | > 3.2 µg/mL | > 400 µg/mL | 80 µg/mL (≈ 339 µM) | > 100 µg/mL | 400 µg/mL (≈ 1690 µM) | > 3.2 µg/mL | > 100 µg/mL | > 100 µg/mL | MIC [16]: > 3.2 µg/mL; MIC [17]: > 400 µg/mL; Activity [18]: 4%; IC50 [18]: > 125 µg/mL; EC50 (Human alphaherpesvirus 3 [20]): > 100 µg/mL; MIC (Human alphaherpesvirus 1 [21]): 400 µg/mL (≈ 1690 µM); Activity [22]: 2.5%; IC50 [22]: > 125 µg/mL; MCC [23]: > 400 µg/mL; MCC [24]: > 400 µg/mL
4 | S=C(Nc1ccccc1)Nc1ccc(OCc2n[nH]c(=S)n2-c2ccccc2)cc1 | 80 µg/mL | > 16 µg/mL | 400 µg/mL | > 16 µg/mL | > 50 µg/mL | > 80 µg/mL | 44.1 µg/mL (≈ 102 µM) | > 80 µg/mL | > 80 µg/mL | > 16 µg/mL | > 80 µg/mL | > 16 µg/mL | > 16 µg/mL | > 16 µg/mL | > 80 µg/mL | 39 µg/mL (≈ 90 µM) | > 80 µg/mL | > 16 µg/mL | 37 µg/mL (≈ 85.3 µM) | > 20 µg/mL | MIC [16]: > 16 µg/mL; MIC [17]: > 80 µg/mL; Activity [18]: 4.5%; IC50 [18]: > 41.5 µg/mL; EC50 (Human alphaherpesvirus 3 [20]): 26 µg/mL (≈ 60 µM); MIC (Human alphaherpesvirus 1 [21]): > 80 µg/mL; Activity [22]: 5.5%; IC50 [22]: > 30.6 µg/mL; MCC [23]: 80 µg/mL; MCC [24]: 400 µg/mL
5 | Nc1ccn(C[C@@H](CO)OCP(=O)(O)O)c(=O)n1.O.O [CIDOFOVIR] |  |  | > 400 µg/mL |  | ≥ 18 µg/mL |  |  |  |  |  |  |  |  |  |  |  |  |  | 0.64 µg/mL | 0.075 µg/mL | 
